Results as given in ChEMBL document CHEMBL3751796, “Structure-Based Discovery of Novel Cyclophilin A Inhibitors for the Treatment of Hepatitis C Virus Infections” (J Med Chem, 2015).
Activity calls are given as the source filed them. The rule behind the calls is not given here.

Legend:
[1] = target: T1, Peptidyl-prolyl cis-trans isomerase B (Homo sapiens, UniProt P23284)
Hepatitis C virus [2] = test: Antiviral activity against HCV genotype 1b Con1 infected in human Huh7.5 cells assessed as stimulation of STAT2 mRNA expression at 2 uM incubated up to 96 hrs by qRT-PCR method; format: functional, organism-based; details: Hepacivirus hominis, isolate Con1, Huh-7, TDE = time-dependent effect
Method in brief: (§1)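 mRNA measured by SYBR Green qRT-PCR using the 2^−ΔΔCT method, normalized to GAPDH and expressed as fold change vs controls.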

[3] = Selectivity index, ratio of CC50 for mock-infected human Huh7.5 cells to EC50 for recombinant HCV genotype 2a JFH1; set-up: species or system Huh-7
Method in brief: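 Huh7.5 cells infected with JFH1-Luc virus (MOI 0.004, 5 h, 37 °C) in the presence of 3-fold serial dilutions. EC50 came from Renilla luciferase on day 3. CC50 came from MTT viability of mock-infected Huh7.5 cells treated in parallel. SI = CC50/EC50.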

Hepatitis C virus [4] = test: Antiviral activity against HCV infected in human Huh7.5 cells assessed as inhibition of IL-8 level by ELISA in presence of IFN-alpha; format: functional, organism-based; details: Hepacivirus hominis; Huh-7
Hepatitis C virus [5] = test: Antiviral activity against HCV genotype 1b Con1 infected in human Huh7.5 cells expressing GFP-fused NS5A measured 72 hrs post infection by hoechst 33342 staining based confocal microscopy; format: functional, organism-based, Hepacivirus hominis; details: isolate Con1, Huh-7, 72 h
Method in brief: (§2)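 Huh7 replicon cells expressing NS5A-GFP seeded at 2 × 10^3/well and left overnight, then given serially diluted compound. At 72 h, fixed in 2% PFA and nuclei stained with Hoechst 33342 (10 μg/mL). Automated confocal imaging: GFP-positive cells give activity, nuclei counts give cytotoxicity. EC50/CC50 from nonlinear regression.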

[6] = target: T2, Peptidyl-prolyl cis-trans isomerase A (Homo sapiens, UniProt P62937); test: Inhibition of Cyclophilin A peptidyl-prolyl cis-trans isomerase activity (unknown origin) using Succ-Ala-Leu-Pro-Phe-p-nitroaniline as substrate by enzyme kinetic analysis
Target sequence in this assay (P62937 whole entry): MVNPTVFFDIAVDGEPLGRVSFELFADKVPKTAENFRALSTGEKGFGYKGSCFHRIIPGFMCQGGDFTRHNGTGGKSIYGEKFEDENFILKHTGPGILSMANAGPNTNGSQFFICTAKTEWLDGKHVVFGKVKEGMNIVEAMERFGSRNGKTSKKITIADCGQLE

Hepatitis C virus [7] = test: Antiviral activity against HCV genotype 1b Con1 infected in human Huh7.5 cells assessed as stimulation of OAS1 mRNA expression at 2 uM incubated up to 96 hrs by qRT-PCR method; format: functional, organism-based; details: Hepacivirus hominis, isolate Con1, Huh-7, TDE = time-dependent effect
Method in brief: as §1

Hepatitis C virus [8] = test: Antiviral activity against HCV genotype 1b Con1 infected in human Huh7.5 cells assessed as stimulation of IRF9 expression at 2 uM incubated up to 96 hrs by Western blot analysis; format: functional, organism-based; details: Hepacivirus hominis, isolate Con1, Huh-7, TDE = time-dependent effect
Hepatitis C virus [9] = test: Antiviral activity against HCV genotype 1b Con1 infected in human Huh7.5 cells assessed as stimulation of STAT1 mRNA expression at 2 uM incubated up to 96 hrs by qRT-PCR method; format: functional, organism-based; details: Hepacivirus hominis, isolate Con1, Huh-7, TDE = time-dependent effect
Method in brief: as §1

Mus musculus [10] = test: Toxicity in BALB/c mouse assessed as changes in body weight at 50 mg/kg, iv for 2 weeks; format: organism-based; details: in vivo, 336 h
[11] = Cytotoxicity against HCV infected human Huh7.5 cells assessed as cell death by MTT assay in presence of telaprevir; format: cell-based; details: huh-7
Hepatitis C virus [12] = test: Antiviral activity against HCV infected in human Huh7.5 cells assessed as inhibition of IL-8 level by ELISA in presence of ribavirin; format: functional, organism-based; details: Hepacivirus hominis; Huh-7
Hepatitis C virus [13] = test: Antiviral activity against HCV genotype 1b Con1 infected in human Huh7.5 cells assessed as stimulation of ISG15 expression at 2 uM incubated up to 96 hrs by Western blot analysis; format: functional, organism-based; details: Hepacivirus hominis, isolate Con1, Huh-7, TDE = time-dependent effect
[14] = Cytotoxicity against mock-infected human Huh7.5 cells assessed as reduction in cell viability incubated for 5 hrs by MTT assay; format: cell-based, Huh-7; details: mock-infected Huh7.5 cells
Method in brief: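 Mock-infected Huh7.5 cells run alongside the JFH1-Luc antiviral assay with 3-fold serial dilutions. Viability read by MTT assay to give CC50.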

Mus musculus [15] = test: Toxicity in NOD/SCID mouse assessed as body weight change at 50 mg/kg, ip measured up to 14 days; format: organism-based; details: in vivo, 336 h
Hepatitis C virus [16] = test: Antiviral activity against HCV genotype 1b Con1 infected in human Huh7.5 cells assessed as inhibition of NS5A expression in membrane fractions at 2 uM by Western blot analysis; format: functional, organism-based; details: Hepacivirus hominis, isolate Con1, Huh-7
Method in brief: (§3)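 Con1b replicon cells treated with 2 μM. Total lysates, and a membrane fraction prepared by hypotonic buffer, dounce homogenization, 220g spin and then 68 000g for 1 h at 4 °C, analyzed by Western blot for NS5A and NS5B.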

[17] = target: T2, Peptidyl-prolyl cis-trans isomerase A; test: Inhibition of recombinant GST-tagged Cyclophilin A (unknown origin) interaction with HCV GST-tagged NS5B at 2 to 4 uM by GST pulldown assay
Target sequence in this assay (P62937 whole entry, looked up): as the sequence (P62937 whole entry) above

[18] = Cytotoxicity against HCV genotype 1b Con1 infected human Huh7.5 cells expressing GFP-fused NS5A assessed as reduction in cell viability measured 72 hrs post infection by hoechst 33342 staining based confocal microscopy; set-up: species or system Huh-7
Method in brief: as §2

Hepatitis C virus [19] = test: Antiviral activity against HCV genotype 1b Con1 infected in human Huh7.5 cells assessed as upregulation of IFN-alpha expression incubated up to 96 hrs by ELISA; format: functional, organism-based; details: Hepacivirus hominis; isolate Con1; Huh-7
Method in brief: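 Con1b replicon cells, 2 × 10^6/well, treated with 2 μM for up to 4 days at 37 °C. Pooled culture media assayed for IL-8 and IFN-α by ELISA.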

Hepatitis C virus [20] = test: Antiviral activity against HCV genotype 1b Con1 infected in human Huh7 cells xenografted in immunodeficient NOD/SCID mouse assessed as inhibition of NS5B expression in liver at 50 mg/kg, ip up to 14 days by Western blot analysis; format: functional, organism-based; details: Hepacivirus hominis, isolate Con1, Huh-7
Hepatitis C virus [21] = test: Antiviral activity against HCV genotype 1b Con1 infected in human Huh7.5 cells assessed as inhibition of NS5A expression at 2 uM by DAPI staining based confocal microscopy; format: functional, organism-based; details: Hepacivirus hominis, isolate Con1, Huh-7
Method in brief: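 Con1b replicon cells treated at 2 μM. Stained with Alexa red anti-NS5A and Alexa green anti-NS5B antibodies plus DAPI, then imaged by confocal microscopy for colocalization. Images representative of at least three experiments.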

[22] = Cytotoxicity against BALB/c mouse splenocytes assessed as reduction in cell viability at 1 to 10 uM; format: cell-based; details: splenocyte
Mus musculus [23] = test: Hepatotoxicity in BALB/c mouse assessed as changes in serum aspartate transaminase level at 50 mg/kg, iv for 2 weeks by GOT kit assay; format: toxicity, organism-based; details: in vivo, 336 h
[24] = target: T1, Peptidyl-prolyl cis-trans isomerase B; test: Dissociation rate to Cyclophilin B (unknown origin) by surface plasmon resonance analysis
Hepatitis C virus [25] = test: Antiviral activity against HCV genotype 1b Con1 infected in human Huh7.5 cells assessed as inhibition of NS5B expression in membrane fractions at 2 uM by Western blot analysis; format: functional, organism-based; details: Hepacivirus hominis, isolate Con1, Huh-7
Method in brief: as §3

Hepatitis C virus [26] = test: Antiviral activity against HCV genotype 1b Con1 infected in human Huh7.5 cells assessed as upregulation of IFN-alpha mRNA expression incubated up to 96 hrs by qRT-PCR method; format: functional, organism-based; details: Hepacivirus hominis; isolate Con1; Huh-7
Method in brief: as §1

Hepatitis C virus [27] = test: Antiviral activity against HCV genotype 2a JFH1 infected in human Huh7.5 cells expressing GFP-fused NS5A measured 72 hrs post infection by hoechst 33342 staining based confocal microscopy; format: functional, organism-based, Hepacivirus hominis; details: JFH-1, Huh-7, 72 h

T1 sequence (P23284 whole entry): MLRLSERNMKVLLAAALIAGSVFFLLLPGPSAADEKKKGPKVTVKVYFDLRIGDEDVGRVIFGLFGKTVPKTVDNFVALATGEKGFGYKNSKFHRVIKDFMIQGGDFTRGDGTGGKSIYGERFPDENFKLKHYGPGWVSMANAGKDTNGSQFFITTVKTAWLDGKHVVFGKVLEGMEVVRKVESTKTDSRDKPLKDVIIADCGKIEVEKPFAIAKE

For `COc1cc(C(C(=O)NC2CCCCC2)N(C(=O)Cc2c[nH]c3ccccc23)c2ccc(C(C)C)cc2)cc(OC)c1OC` (configuration not stated), the Kd [1] was 2100 nM, the Activity (Hepatitis C virus [2]) was “tde” and the “Ratio CC50/EC50” value [3] was greater than 19.2. For the same compound, the inhibition (Hepatitis C virus [4]) was “Active”, the EC50 (Hepatitis C virus [5]) was 730 nM and the IC50 [6] was 5.5 nM. For the same compound, the Activity (Hepatitis C virus [7]) was “tde”, the Activity (Hepatitis C virus [8]) was “tde” and the Activity (Hepatitis C virus [9]) was “tde”. For the same compound, the Activity (Mus musculus [10]) was “Non-toxic”, the Activity [11] was “Non-toxic” and the inhibition (Hepatitis C virus [12]) was “Active”. For the same compound, the Activity (Hepatitis C virus [13]) was “tde”, the CC50 at 5 h [14] was greater than 100000 nM and the Activity (Mus musculus [15]) was “Non-toxic”. For the same compound, the inhibition (Hepatitis C virus [16]) was “Active”, the inhibition [17] was “Active” and the CC50 at 72 h [18] was 12400 nM. For the same compound, the Activity (Hepatitis C virus [19]) was “Active”, the inhibition (Hepatitis C virus [20]) was “Active” and the inhibition (Hepatitis C virus [21]) was “Active”. The Activity [22] was “Non-toxic”, the Activity (Mus musculus [23]) was “Non-toxic” and the koff [24] was 8.25 ×10⁻⁴ /s. For the same compound, the inhibition (Hepatitis C virus [25]) was “Active”, the Activity (Hepatitis C virus [26]) was “Active” and the EC50 (Hepatitis C virus [27]) was 1120 nM.
